KCNQ1 block – human KCNQ1 channel inhibition; B-score at 10 µM; P51787; 1.3% of 310,000 active; CHO-K1 KCNQ1, FluxOR thallium flux fluorescence; stronger effect = higher value;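 active means compounds whose thallium flux B-score, printed positive for inhibition, exceeds three library SD while starting fluorescence stays within three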;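 further: channel opened by potassium depolarization with thallium stimulus after 20 min compound exposure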
KCNK9 block – human KCNK9 channel inhibition; Q9NPC2; B-score at 10 µM; AID 488922; HEK293 KCNK9, FluxOR thallium flux fluorescence; stronger effect = lower value; 1.2% of 310,000 active;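 active means ratio B-score over 3 SD below the library mean, with starting fluorescence within 5 SD of its mean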;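 further: negative B-score means less thallium flux so channel inhibition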
Target sequence (Q9NPC2 whole entry, looked up): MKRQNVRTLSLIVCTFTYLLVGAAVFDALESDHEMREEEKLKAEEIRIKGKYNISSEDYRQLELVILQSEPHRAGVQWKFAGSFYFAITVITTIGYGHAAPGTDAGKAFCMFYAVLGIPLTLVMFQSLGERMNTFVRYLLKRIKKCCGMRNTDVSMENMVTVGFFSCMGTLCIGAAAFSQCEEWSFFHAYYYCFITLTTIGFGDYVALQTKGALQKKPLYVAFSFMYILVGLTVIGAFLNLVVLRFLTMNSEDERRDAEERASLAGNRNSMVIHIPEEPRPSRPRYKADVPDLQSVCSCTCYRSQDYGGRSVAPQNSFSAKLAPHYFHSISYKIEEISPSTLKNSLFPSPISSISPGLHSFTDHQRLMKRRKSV
KCNK3 block – human KCNK3 channel inhibition, primary screen; O14649; CHO-KCNK3 thallium flux, FluxOR fluorescence; stronger effect = lower value; B-score at 10 µM; 0.84% of 340,000 active; AID 602410;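 active means B-score under library mean minus 4 SD, starting fluorescence ratio at most library mean plus 5 SD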;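 further: more negative B-score means stronger inhibition of thallium flux through KCNK3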
Kir21 inh – inhibitors of mouse Kir2.1 inward-rectifier potassium channel; HEK293-Kir2.1, FluxOR thallium flux fluorescence; stronger effect = lower value; B-score at 10 µM; 0.85% of 310,000 active; AID 1672;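 active means fluorescence ratio B-score at or below minus 3 SD of library scores, with starting-brightness B-score within 2 SD, cut at about -4.2 in these data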;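 further: channel flux triggered by added potassium and thallium sulfate stimulus; B-score of peak minus minimum fluorescence over baseline after thallium stimulus; more negative B-score means stronger Kir2.1 block with less thallium influx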
KCNQ1 act – potentiators or activators of human KCNQ1 potassium channel; P51787; CHO-K1 KCNQ1, thallium flux FluxOR fluorescence; stronger effect = higher value; B-score at 10 µM; 0.35% of 310,000 active;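 active means fluorescence ratio B-score, a plate-corrected score, at least three library SD, with initial intensity B-score within 5 SD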
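Schedule – 37 °C overnight plating, 90-min dark dye load, 20-min compound pretreatment · System – stable KCNQ1 CHO-K1 line · Probe or stimulus – thallium- and potassium-containing depolarizing buffer · Measured by – kinetic FluxOR fluorescence, 10 s baseline plus 110 s post-stimulus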
hERG protect – compounds protecting human hERG from proarrhythmic drug block; Q12809; activation (rescue from dofetilide block), less the hit threshold, % at 10 µM; AID 1511; 0.51% of 310,000 active; CHO-hERG, FluxOR thallium flux, dofetilide IC70 present;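 active means activation above the mean of controls blocked by dofetilide plus 5 SD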;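 further: thallium influx through hERG after potassium depolarization seen as dye fluorescence rise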
KCNK9 inh conf – confirmation of human KCNK9 potassium channel inhibitors; inhibition, % at 10 µM; HEK293 KCNK9 cells, FluxOR thallium flux fluorescence; shares compounds with KCNK9 block; 43% of 4,900 active;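 active means thallium signal inhibited by more than 5 SD of the compound-free buffer control wells, on both duplicate plates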;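 further: 0% = assay buffer control wells without compound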
Kir2-1 spec – tests whether KCNK9 modulators also affect mouse Kir2.1 | 4% of 4,900 active | inhibition, % at 10 µM | shares compounds with KCNK9 block | AID 492993 | Kir2.1 cells, FluxOR thallium flux fluorescence;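 active means thallium signal drop more than 5 SD beyond the mean of the no-compound control wells, seen in both duplicate plates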;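 further: signal is fluorescence rise after thallium addition divided by baseline fluorescence; plate controls were assay buffer only for no effect and full block by chlorpromazine control for full effect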
HEK293 Tl ctr – non-induced cell nonspecific activity of KCNK9 modulators. 40% of 4,900 active. shares compounds with KCNK9 block. inhibition, % at 10 µM. non-induced KCNK9-HEK293, FluxOR thallium flux;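 active means thallium signal drop beyond 5 SD of the untreated control mean, on both duplicate plates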;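 further: plate controls were buffer only IC0 wells for no effect and SID17386958 at its maximal inhibitory level for full effect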
The depositor's hits bear a star. Shown are actives, neighbours in structure and some others; about 3.7% of the full set was active somewhere.

Results for Cc1ccc(-c2nnc(-c3ccc(NC(=O)Cc4cccs4)cc3)o2)cc1 ?
KCNQ1 block: inactive; KCNK9 block: inactive; KCNK3 block: inactive; Kir21 inh: -0.76; KCNQ1 act: inactive; hERG protect: 0

How did CCOC(=O)c1cc2c(ccn2C)n1Cc1ccc(C#N)cc1 do in these assays?
KCNQ1 block: inactive; KCNK9 block: -8.3*; KCNK3 block: inactive; Kir21 inh: -1.8; KCNQ1 act: inactive; hERG protect: -12; KCNK9 inh conf: 37%*; Kir2-1 spec: inactive; HEK293 Tl ctr: 30%*

Results for NCC(c1ccccc1Cl)c1c[nH]c2ccccc12 (stereo not drawn) ?
KCNQ1 block: inactive; KCNK9 block: inactive; KCNK3 block: inactive; Kir21 inh: -0.73; KCNQ1 act: inactive; hERG protect: -5

How did COC(=O)C1CCN(c2ccc(Cl)nn2)CC1 do in these assays?
KCNQ1 block: inactive; KCNK9 block: inactive; KCNK3 block: inactive; Kir21 inh: 0.51; KCNQ1 act: inactive; hERG protect: -7

What do the screens show for `CC(NC(=O)c1ccc(F)cc1)C1CC2CCC1C2` (stereo not drawn)?
KCNQ1 block: inactive; KCNK9 block: inactive; KCNK3 block: inactive; Kir21 inh: -1.6; KCNQ1 act: inactive; hERG protect: -6

How did CCn1nnnc1SCC(=O)Nc1ccc(F)cc1 do in these assays?
KCNQ1 block: inactive; KCNK9 block: inactive; KCNK3 block: inactive; Kir21 inh: 1.2; KCNQ1 act: inactive; hERG protect: -6

Results for COc1ccc2c(C)cc(SCC(=O)Nc3nsc(-c4ccc(C)cc4)n3)nc2c1 ?
KCNQ1 block: inactive; KCNK9 block: -14*; KCNK3 block: inactive; Kir21 inh: -0.3; KCNQ1 act: inactive; hERG protect: -22; KCNK9 inh conf: 48%*; Kir2-1 spec: inactive; HEK293 Tl ctr: inactive

How did O=C(NCc1ccccc1)C(c1ccccc1F)N(C(=O)c1csnn1)C1CCCC1 (stereo not drawn) do in these assays?
KCNQ1 block: inactive; KCNK9 block: inactive; KCNK3 block: inactive; Kir21 inh: 0.89; KCNQ1 act: inactive; hERG protect: -6

How did COc1ccc(C2CC2/C(C)=N/OC(=O)c2ccc(F)cc2)cc1 (stereo not drawn) do in these assays?
KCNQ1 block: inactive; KCNK9 block: inactive; KCNK3 block: inactive; Kir21 inh: -0.04; KCNQ1 act: inactive; hERG protect: -9; KCNK9 inh conf: inactive; Kir2-1 spec: inactive; HEK293 Tl ctr: inactive

Results for CC(C)(C)C1CCc2onc(C(=O)NCc3ccc(F)cc3)c2C1 (stereo not drawn) ?
KCNQ1 block: inactive; KCNK9 block: inactive; KCNK3 block: inactive; Kir21 inh: 0.63; KCNQ1 act: inactive; hERG protect: -9; KCNK9 inh conf: inactive; Kir2-1 spec: inactive; HEK293 Tl ctr: inactive

Results for Cc1ccc(NC(=O)c2oc3ccccc3c2NC(=O)C2CCCO2)cc1C (stereo not drawn) ?
KCNQ1 block: inactive; KCNK9 block: inactive; KCNK3 block: inactive; Kir21 inh: 0.77; KCNQ1 act: inactive; hERG protect: -20; KCNK9 inh conf: inactive; Kir2-1 spec: inactive; HEK293 Tl ctr: inactive

What do the screens show for `CSc1ccc(C(=O)C2CCCN(C(=O)c3nonc3C)C2)cc1` (stereo not drawn)?
KCNQ1 block: inactive; KCNK9 block: inactive; KCNK3 block: inactive; Kir21 inh: -0.23; KCNQ1 act: inactive; hERG protect: -5; KCNK9 inh conf: inactive; Kir2-1 spec: inactive; HEK293 Tl ctr: inactive

How did Cc1ccc(Nc2nnc(SC(C)C(=O)Nc3c(C)n(C)n(-c4ccccc4)c3=O)s2)cc1 (stereo not drawn) do in these assays?
KCNQ1 block: inactive; KCNK9 block: inactive; KCNK3 block: inactive; Kir21 inh: -0.53; KCNQ1 act: inactive; hERG protect: -5

Results for Cc1cc(NCCOCCO)n2c(nc3ccccc32)c1C#N ?
KCNQ1 block: inactive; KCNK9 block: -14*; KCNK3 block: inactive; Kir21 inh: -0.1; KCNQ1 act: inactive; hERG protect: -3; KCNK9 inh conf: 36%*; Kir2-1 spec: inactive; HEK293 Tl ctr: inactive

What do the screens show for `Cc1cccn2c(=O)c(/C=C(\C#N)C(=O)NCc3ccco3)c(N3CCCCCC3)nc12`?
KCNQ1 block: inactive; KCNK9 block: inactive; KCNK3 block: inactive; Kir21 inh: 0.53; KCNQ1 act: inactive; hERG protect: -5; KCNK9 inh conf: inactive; Kir2-1 spec: inactive; HEK293 Tl ctr: inactive

Results for COC(=O)/C(=C\c1ccc2c(c1)c1ccccc1n2C)NC(=O)c1ccccc1 ?
KCNQ1 block: inactive; KCNK9 block: -9.6*; KCNK3 block: inactive; Kir21 inh: -0.38; KCNQ1 act: inactive; hERG protect: -9; KCNK9 inh conf: 36%*; Kir2-1 spec: inactive; HEK293 Tl ctr: inactive

How did CC(C(=O)Nc1ccc(S(=O)(=O)N2CCCC2)cc1)N1CCCC(C(N)=O)C1 (stereo not drawn) do in these assays?
KCNK3 block: inactive

How did CCCC(=O)Nc1ccc(Cl)c(NC(=O)C(C)(C)C)c1 do in these assays?
KCNQ1 block: inactive; KCNK9 block: inactive; KCNK3 block: inactive; Kir21 inh: -0.1; KCNQ1 act: inactive; hERG protect: -5

What do the screens show for `Cc1cc(C(=O)OCC(=O)Nc2ccccc2C#N)c(C)o1`?
KCNK3 block: inactive

How did COC(=O)c1ccccc1NC(=O)C1CCCN(S(=O)(=O)c2ccccc2)C1 (stereo not drawn) do in these assays?
KCNQ1 block: inactive; KCNK9 block: inactive; KCNK3 block: inactive; Kir21 inh: -0.4; KCNQ1 act: inactive; hERG protect: -9; KCNK9 inh conf: inactive; Kir2-1 spec: inactive; HEK293 Tl ctr: inactive

What do the screens show for `CN(C(=O)CN(c1ccccc1)S(=O)(=O)c1ccc(F)cc1)C1CCS(=O)(=O)C1` (stereo not drawn)?
KCNQ1 block: inactive; KCNK9 block: inactive; KCNK3 block: inactive; Kir21 inh: -0.04; KCNQ1 act: inactive; hERG protect: -6

How did O=C(CSc1ccc(Cl)cc1)NC1CCCc2ccccc21 (stereo not drawn) do in these assays?
KCNQ1 block: inactive; KCNK9 block: inactive; KCNK3 block: inactive; Kir21 inh: 0.57; KCNQ1 act: inactive; hERG protect: -5

Compound activity (PubChem)
